Assay results from ChEMBL document CHEMBL1130118, “A novel radioiodination reagent for protein radiopharmaceuticals with L-lysine as a plasma-stable metabolizable linkage to liberate m-iodohippuric acid after lysosomal proteolysis” (J Med Chem, 1997).
Where “and” joins values, the source holds several entries; their conditions need not be identical. Equal values may be shown once.

Legend:
Type in all cases: ADME, organism-based
Mus musculus [1] = assay: The biodistribution time for [131 I ]L-HML-NGA radioactivity after concomitant administration of [131 I ]L-HML-NGA and [125 I ]MPH-NGA in mice. It is expressed as percent injected dose per liver. Ent after 1 hour; settings: in vivo
Procedure, shortened: (§1)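 Six-week-old male ddY mice were given one i.v. co-injection of a 131I/125I-labelled NGA pair, each diluted to 90 µg/mL protein in 0.1 M PBS pH 6.0 and mixed 1:1, giving 9 µg of each radioiodinated NGA per mouse. Groups of five were killed at 5, 15, 30 min, 1 h and 3 h. Organs were weighed and counted in a well counter. Values are % ID per organ, blood as % ID/g, mean (SD).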

Mus musculus [2] = assay: The biodistribution time for [131 I ]L-HML-NGA radioactivity after concomitant administration of [131 I ]L-HML-NGA and [125 I ]D-HML-NGA in mice. It is expressed as percent injected dose per gram of blood tissue.; settings: in vivo; procedure, shortened: as §1
Mus musculus [3] = assay: The biodistribution time for [131 I ]L-HML-NGA radioactivity after concomitant administration of [131 I ]L-HML-NGA and [125 I ]D-HML-NGA in mice. It is expressed as percent injected dose per intestine.; settings: in vivo; procedure, shortened: as §1
Mus musculus [4] = assay: The biodistribution time for [131 I ]L-HML-NGA radioactivity after concomitant administration of [131 I ]L-HML-NGA and [125 I ]D-HML-NGA in mice. It is expressed as percent injected dose per neck.; settings: in vivo; procedure, shortened: as §1
Mus musculus [5] = assay: The biodistribution time for [131 I ]L-HML-NGA radioactivity after concomitant administration of [131 I ]L-HML-NGA and [125 I ]L-HML-IT-NGA in mice. It is expressed as percent injected dose per gram of blood tissue.; settings: in vivo; procedure, shortened: as §1
Mus musculus [6] = assay: The biodistribution time for [131 I ]L-HML-NGA radioactivity after concomitant administration of [131 I ]L-HML-NGA and [125 I ]L-HML-IT-NGA in mice. It is expressed as percent injected dose per gram of blood tissue. Values are mean(SD) of five anim; settings: in vivo; procedure, shortened: as §1
Mus musculus [7] = assay: The biodistribution time for [131 I ]L-HML-NGA radioactivity after concomitant administration of [131 I ]L-HML-NGA and [125 I ]L-HML-IT-NGA in mice. It is expressed as percent injected dose per intestine.; settings: in vivo; procedure, shortened: as §1
Mus musculus [8] = assay: The biodistribution time for [131 I ]L-HML-NGA radioactivity after concomitant administration of [131 I ]L-HML-NGA and [125 I ]L-HML-IT-NGA in mice. It is expressed as percent injected dose per neck.; settings: in vivo; procedure, shortened: as §1
Mus musculus [9] = assay: The biodistribution time for [131 I ]L-HML-NGA radioactivity after concomitant administration of [131 I ]L-HML-NGA and [125 I ]L-HML-IT-NGA in mice. It is expressed as percent injected dose per stomach.; settings: in vivo; procedure, shortened: as §1
Mus musculus [10] = assay: The biodistribution time for [131 I ]L-HML-NGA radioactivity after concomitant administration of [131 I ]L-HML-NGA and [125 I ]MIH-NGA in mice. It is expressed as percent injected dose per intestine.; settings: in vivo; procedure, shortened: as §1
Mus musculus [11] = assay: The biodistribution time for [131 I ]L-HML-NGA radioactivity after concomitant administration of [[131 I ]L-HML-NGA and [125 I ]MIH-NGA in mice. It is expressed as percent injected dose per kidney.; settings: in vivo; procedure, shortened: as §1
Mus musculus [12] = assay: The biodistribution time for [131 I ]L-HML-NGA radioactivity after concomitant administration of [131 I ]L-HML-NGA and [125 I ]MPH-NGA in mice. It is expressed as percent injected dose per neck.; settings: in vivo; procedure, shortened: as §1
Homo sapiens [13] = organism: Homo sapiens; assay: The percent protein-bound radioactivity in NGAfractions following incubation of radioiodinated [131 I ]L-HML-NGA in human serum after 24 hours
Procedure, shortened: (§2)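 Conjugates were diluted to 0.5 mg/mL in 0.1 M PBS pH 6.0, and 20 µL was added to 230 µL of freshly prepared human serum. Samples were incubated at 37 °C and taken at 1, 3, 6 or 24 h. Protein-bound fraction (Rf 0) was separated from small metabolites (Rf 0.6-0.9) by paper chromatography in methanol-water 4:1. Protein-bound radioactivity was divided by the initial radiochemical purity. Values are mean (SD).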

Homo sapiens [14] = organism: Homo sapiens; assay: The percent protein-bound radioactivity in NGAfractions following incubation of radioiodinated [131 I ]L-HML-NGA in human serum after 3 hours; settings: in vivo; procedure, shortened: as §2
Homo sapiens [15] = organism: Homo sapiens; assay: The percent protein-bound radioactivity in NGAfractions following incubation of radioiodinated [131 I ]L-HML-NGA in human serum after 6 hours; settings: in vivo; procedure, shortened: as §2
Mus musculus [16] = assay: The biodistribution time for [131 I ]L-HML-NGA radioactivity after concomitant administration of [131 I ]L-HML-NGA and [125 I ]MIH-NGA in mice. It is expressed as percent injected dose per stomach.; settings: in vivo; procedure, shortened: as §1
Mus musculus [17] = assay: The biodistribution time for [131 I ]L-HML-NGA radioactivity after concomitant administration of [131 I ]L-HML-NGA and [125 I ]MPH-NGA in mice. It is expressed as percent injected dose per gram of blood tissue.; settings: in vivo; procedure, shortened: as §1
Mus musculus [18] = assay: Biodistribution time for compound radioactivity after concomitant administration of compound and [125 I ]MIH-NGA in mice. It is expressed as % injected dose per liver. Values are mean(SD) of 5 animals for each experiment after 5 minutes; settings: in vivo; procedure, shortened: as §1
[19] = Cumulative radioactivity exerted by [131 I ]L-HML-NGA in the feces at 24 hour postinjection of [131 I ]L-HML-NGA and [125 I ]HML-IT-NGA.; settings: in vivo
Procedure, shortened: (§3)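 Mice received one i.v. co-injection of the dual-isotope NGA mixture, 9 µg of each radioiodinated protein, and were housed in metabolic cages for 24 h. Cumulative urine and feces were collected and counted. Values are % injected dose, mean (SD) of five animals, with a Student's paired t-test between the two co-administered conjugates.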

[20] = Cumulative radioactivity exerted by [131 I ]L-HML-NGA in the feces at 24 hour postinjection of [131 I ]L-HML-NGA and [125 I ]MPH-NGA.; settings: in vivo; procedure, shortened: as §3
[21] = Cumulative radioactivity exerted by [131 I ]L-HML-NGA in the urine at 24 hour postinjection of [131 I ]L-HML-NGA and [125 I ]D-HML-NGA.; settings: in vivo; procedure, shortened: as §3
[22] = Cumulative radioactivity exerted by [131 I ]L-HML-NGA in the urine at 24 hour postinjection of [131 I ]L-HML-NGA and [125 I ]HML-IT-NGA.; settings: in vivo; procedure, shortened: as §3
[23] = Cumulative radioactivity exerted by [131 I ]L-HML-NGA in the urine at 24 hour postinjection of [131 I ]L-HML-NGA and [125 I ]MIH-NGA.; settings: in vivo; procedure, shortened: as §3
[24] = Cumulative radioactivity exerted by [131 I ]L-HML-NGA in the urine at 24 hour postinjection of [131 I ]L-HML-NGA and [125 I ]MPH-NGA.; settings: in vivo; procedure, shortened: as §3
[25] = Cumulative radioactivity exerted by [131 I ]L-HML-NGA in the feces at 24 hour postinjection of [131 I ]L-HML-NGA and [125 I ]MIH-NGA.; settings: in vivo; procedure, shortened: as §3

- Radioactivity (Mus musculus [1]): 4.29%
- Radioactivity (Mus musculus [5]): 1.13% and 1.72% and 0.8% and 0.48%
- Radioactivity (Mus musculus [6]): 3.19%
- Radioactivity (Mus musculus [8]): 0.07% and 0.25% and 0.21% and 0.03%
- Radioactivity (Mus musculus [9]): 0.17% and 0.46% and 0.3% and 0.35%
- Radioactivity (Mus musculus [12]): 0.05% and 0.23% and 0.09% and 0.03%
- Radioactivity (Homo sapiens [13]): 97.23%
- Radioactivity (Homo sapiens [14]): 99.07%
- Radioactivity (Homo sapiens [15]): 98.39%
- Radioactivity (Mus musculus [18]): 94.15%
- Radioactivity [19]: 2.83%
- Radioactivity [20]: 3.28%
- Radioactivity [21]: 80.78%
- Radioactivity [22]: 80.07%
- Radioactivity [23]: 87.32%
- Radioactivity [24]: 84.45%
- Radioactivity [25]: 5.87%
SMILES: N[C@@H](CS)C(=O)SC1CC(=O)N(CCCC[C@H](NC(=O)CNC(=O)c2cccc([131I])c2)C(=O)O)C1=O (stereo not given in full)
- Radioactivity (Mus musculus [2]): 1.9% and 3.14% and 1.63% and 0.82% and 0.5%
- Radioactivity (Mus musculus [3]): 1.77% and 4.88% and 7.76% and 9.83% and 8.6%
- Radioactivity (Mus musculus [4]): 0.13% and 0.28% and 0.17% and 0.12% and 0.05%
- Radioactivity (Mus musculus [7]): 0.35% and 2.3% and 4.98% and 5.54% and 5.14%
- Radioactivity (Mus musculus [10]): 0.78% and 3.57% and 5.41% and 6.15% and 4.54%
- Radioactivity (Mus musculus [11]): 0.84% and 4.16% and 2.19% and 0.51% and 0.16%
- Radioactivity (Mus musculus [16]): 0.39% and 0.47% and 0.46% and 0.45% and 0.51%
- Radioactivity (Mus musculus [17]): 1.22% and 3.14% and 1.28% and 0.54% and 0.31%
